Shown are actives, neighbours in structure and some others; about 3.5% of the full set was active somewhere.
RGS4 act – RGS4 potentiation or activation; HEK293 M3R/inducible RGS4, carbachol calcium flux Fluo4; active compounds read low; B-score at 10 µM; actives 0.92% (n = 310,000); AID 463111;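 active = B-score of the integrated calcium signal more than 4 SD below the library mean, with starting fluorescence not abnormally high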;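 also: negative B-score means reduced calcium response which marks RGS4 activation or potentiation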
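Reagent: ECmax carbachol challenge; Test system: M3R-expressing HEK293 line, RGS4 induced by doxycycline; Schedule: overnight RGS4 induction, 30 min dye load 37 °C, 20 min compound RT; Detection: calcium dye Fluo4 fluorescence; Read-out: Agonist-evoked peak-minus-minimum fluorescence over baseline, integrated ratio, B score.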
MrgX1 PAM – allosterically activates human MrgX1 receptor signaling | Q96LB2 | MrgX1-HEK293, Fluo-4 calcium flux, FDSS; active compounds read high | B-score at 10 µM | actives 0.63% (n = 310,000) | AID 588675;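 active = plate-corrected calcium response at least 3 library SD above typical, normal starting fluorescence, not activating the receptor alone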;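 also: compound read alongside a low EC10 to EC30 dose of BAM8-22 agonist; peak minus trough fluorescence over baseline measured at the second addition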
Target sequence (Q96LB2 whole entry, looked up): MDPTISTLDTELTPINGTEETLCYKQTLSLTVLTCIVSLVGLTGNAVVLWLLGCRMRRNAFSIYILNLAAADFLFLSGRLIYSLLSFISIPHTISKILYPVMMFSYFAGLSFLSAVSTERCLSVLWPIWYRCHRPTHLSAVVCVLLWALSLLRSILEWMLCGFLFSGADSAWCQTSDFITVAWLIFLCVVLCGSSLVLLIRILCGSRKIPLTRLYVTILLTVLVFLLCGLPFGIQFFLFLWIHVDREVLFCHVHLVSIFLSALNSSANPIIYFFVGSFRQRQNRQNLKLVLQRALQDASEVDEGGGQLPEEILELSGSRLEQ
RGS4 inh – human RGS4 inhibition; AID 463165; B-score at 10 µM; P49798; actives 0.45% (n = 310,000); HEK293 M3R/RGS4 inducible, Fluo-4 calcium flux; active compounds read high; triggered by carbachol at its EC20;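 active = B-score, a plate-corrected calcium signal, over three deviations above library mean, with baseline fluorescence within five deviations of library mean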;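 also: RGS4 expression induced by doxycycline in cells with stable M3 receptor; B-score is computed from the integrated fluorescence ratio over baseline after carbachol; higher B-score means a larger calcium signal and so more RGS4 inhibition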
Target sequence (P49798 whole entry, looked up): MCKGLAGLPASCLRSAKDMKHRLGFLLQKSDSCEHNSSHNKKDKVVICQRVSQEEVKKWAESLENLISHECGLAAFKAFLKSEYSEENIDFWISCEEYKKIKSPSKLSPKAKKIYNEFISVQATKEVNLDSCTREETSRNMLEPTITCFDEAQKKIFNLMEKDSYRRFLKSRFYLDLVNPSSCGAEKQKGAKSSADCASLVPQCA
MrgX1 antag – human MrgX1 receptor antagonism, primary screen; Q96LB2; MRGX1-HEK293 calcium flux, Fluo-4, BAM8-22 antagonism; active compounds read low; B-score at 10 µM; actives 1.3% (n = 310,000); AID 588676;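 active = calcium-response B-score plate-corrected more than 3 library SD below zero, starting fluorescence within 5 deviations, no agonist response on first addition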;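 also: peak minus trough fluorescence over baseline after final BAM8-22 challenge near maximal dose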
MrgX1 ag – human MrgX1 receptor agonism, primary screen; actives 0.44% (n = 310,000); MrgX1-HEK293 cells, Fluo-4 calcium fluorescence, agonist mode; active compounds read high; Q96LB2; B-score at 10 µM;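 active = calcium response B-score plate-corrected fluorescence ratio at least 3 library SD, with starting fluorescence B-score inside 5 SD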
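times = overnight plating, then 30 min 37 °C plus 30 min room-temperature dye loading | assay system = stable human MrgX1 HEK293 cell line | input = fifteen thousand cells per well | signal = kinetic calcium dye fluorescence, Fluo-4 NW | dosing = compound delivered in addition one of three | read-out = B-scored fluorescence response ratio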
RGS4 block valid – RGS4 inhibitor validation. AID 492999. actives 65% (n = 1,700). shares compounds with RGS4 inh. calcium response, % at 10 µM. HEK293 M3R/RGS4, carbachol calcium Fluo-4 fluorescence; carbachol added at its EC20; 0 = buffer wells, 100 = carbachol control;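 active = duplicate-averaged calcium response above the buffer-only control mean plus 5 SD of those controls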;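 also: integrated fluorescence ratio F max minus min over baseline F0; higher response in RGS4-induced cells means RGS4 inhibition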
RGS4 uninduced – non-induced cell nonspecific activity of RGS4 inhibitors. shares compounds with RGS4 inh. HEK293 M3R non-induced, carbachol calcium Fluo-4; submaximal (EC20) carbachol stimulus; buffer wells 0%, carbachol control wells 100%. AID 493000. actives 20% (n = 1,900). activity (percent), % at 10 µM; call rule not given here;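 also: RGS4 induction absent so cells express M3R without RGS4; higher means more calcium signal and flags a non-specific hit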
RGS4 inh ctr2 – second counter-screen for RGS4 inhibitors: non-induced cells without carbachol; shares compounds with RGS4 inh; HEK293 M3R/RGS4 non-induced, Fluo-4 calcium, no carbachol; normalised: buffer wells 0%, carbachol wells 100%; calcium response (agonist-mode artifact), % at 10 µM; actives 22% (n = 1,900); AID 493001;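 active = duplicate-averaged calcium rise in uninduced cells above buffer wells' mean plus 5 SD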
A number is an active result; n = inactive; x = not tested or not shown.

SMILES | RGS4 act | MrgX1 PAM | RGS4 inh | MrgX1 antag | MrgX1 ag | RGS4 block valid | RGS4 uninduced | RGS4 inh ctr2
COc1ccccc1CN=C1NC(=O)C(CC(=O)Nc2ccc(C(C)=O)cc2)S1 (centres undefined) | n | n | n | n | n | n | n | n
Cc1cccc(N2C(=O)/C(=C\c3ccc(C(=O)O)cc3)c3ccccc3C2=O)c1 | n | n | 10 | n | n | 38% | n | n
O=C1OCC2=C1C(c1ccc(F)cc1)CC(=O)N2c1ccc(F)cc1 (centres undefined) | n | n | n | n | n | x | x | x
CCOC(=O)C(=Cc1ccc(-n2ccnc2)cc1)C(=O)OCC | n | n | 13 | n | n | 18% | n | n
Cc1ccc(NCC(=O)N/N=C/c2ccc(-c3cccc(C(F)(F)F)c3)o2)cc1 | n | n | 28 | n | n | 62% | 37% | n
CCOc1ccc2[nH]c(SCC(=O)OC)c([N+](=O)[O-])c2c1 | n | n | 7.6 | -4.8 | n | 18% | n | 49%
O=C(N/N=C/c1cc([N+](=O)[O-])ccc1O)NC12CC3CC(CC(C3)C1)C2 | n | n | 7.9 | n | n | 12% | n | n
N=c1n(Cc2ccc(Cl)cc2)c2ccccc2n1CC(O)COc1ccccc1 (centres undefined) | n | n | n | n | n | x | x | x
COC(=O)CSc1[nH]c2cc(C)ccc2c1[N+](=O)[O-] | n | n | 16 | n | n | 44% | n | n
CC(C)(C)N1C(=O)c2ccc(C(=O)Nc3ccc(O)cc3)cc2C1=O | n | n | n | n | n | x | x | x
CC(Sc1nncn1-c1ccccc1)C(=O)Nc1cccc([N+](=O)[O-])c1 (centres undefined) | n | n | n | n | n | x | x | x
COc1ccc2oc(=O)c(C(=O)N3CCN(C(=O)c4ccccc4)CC3)cc2c1 | n | n | n | n | n | x | x | x
O=c1[nH]c(=O)n(Cc2ccco2)c2c1C(C(F)(F)F)(C(F)(F)F)N=C(c1ccc(F)cc1)N2 | n | n | n | n | n | n | n | n
O=C1Nc2ccccc2/C1=N/N=C/c1ccc(-c2ccc([N+](=O)[O-])cc2)o1 | n | x | 4.8 | x | x | 7.5% | 35% | n
CCOc1cccc(-c2c(C(=O)N/N=C/c3ccncc3)nnn2-c2nonc2N)c1 | n | n | n | n | n | n | n | n
COc1ccc(/C=C\C(=O)c2c(O)ccc3c(C)cc(=O)oc23)cc1OC | n | n | 6.74 | n | n | 8.0% | n | n
Nc1c(Cl)cc(Cl)cc1C(=O)OCC(=O)NC1CC1 | n | n | n | n | n | x | x | x
CSc1sc(C(=O)NCC2CC2)c2c1S(=O)(=O)N(C)c1ccccc1-2 | n | n | n | n | n | x | x | x
O=C(OCC(=O)N1CCN(S(=O)(=O)c2ccc(Cl)cc2)CC1)c1cc(Br)ccc1O | n | n | n | n | n | x | x | x
COc1ccc(C=C(C(C)=O)C(C)=O)cc1OC | n | n | 18 | n | n | 28% | 44% | n
CCOC(=O)C(C)/C(C)=N/NC(N)=S (centres undefined) | n | n | 17 | n | n | 54% | n | n
Cc1ccc(C(=O)O)cc1NC(=S)NC(=O)c1ccc(-c2ccc(Cl)cc2)o1 | n | n | n | n | n | x | n | n
COc1ccc(Br)cc1CN1CCN(S(=O)(=O)Cc2ccccc2)CC1 | n | n | 27.6 | n | n | n | n | n
CC(C)(C)OC(=O)N1CCOCCOCCN(C(=O)OC(C)(C)C)CCOCCOCC1 | n | n | n | n | n | x | x | x
O=C(CN1C(=O)c2cccc3cccc(c23)C1=O)N1CCOCC1 | n | n | n | n | n | x | x | x
SMILES | RGS4 act | MrgX1 PAM | RGS4 inh | MrgX1 antag | MrgX1 ag | RGS4 block valid | RGS4 uninduced | RGS4 inh ctr2
O=C(CC1C(=O)NCCN1C(=O)Nc1ccc(F)cc1)Nc1ccc(F)cc1 (centres undefined) | n | n | n | n | n | x | n | n
O=C(Nc1ccc([N+](=O)[O-])cn1)C1CC2CCC1C2 (centres undefined) | n | n | n | n | n | x | x | x
COc1ccc(OC)c(-c2nc3cc4ccccc4cc3nc2-c2ccccc2)c1 | n | n | 6.8 | n | n | 14% | n | 94%
CCn1c(N2CCN(Cc3ccc([N+](=O)[O-])cc3)CC2)nc2ccccc21 | n | n | n | n | n | x | x | x
COCCCN1CCN(C2Cc3ccccc3Sc3ccc(Cl)cc32)CC1 (centres undefined) | n | n | n | n | n | x | x | x
O=C1OC(Nc2ccc3ncccc3c2)c2ccccc21 (centres undefined) | n | n | n | n | n | x | x | x
O=c1[nH]c2ccc(Cl)cc2c(-c2ccccc2)c1N1CCN(c2ccccn2)CC1 | n | n | 7.54 | n | n | 17.0% | n | n
CCCc1ccc(-c2cc(NC(=O)CSc3nnc(N)s3)n(-c3ccccc3)n2)cc1 | n | n | 8.8 | n | n | 20% | n | n
NCCc1nnc(SCC(=O)Nc2ccc(Br)cc2)o1 | n | n | n | n | n | x | x | x
C=CCN(CC=C)C(=S)NC(=O)c1ccc([N+](=O)[O-])cc1 | n | n | n | n | n | x | x | x
COc1cc(/C=C/C(=O)c2c(O)ccc3c(C)cc(=O)oc23)ccc1O | n | 6.7 | n | n | n | x | n | n
COc1ccc(/C=C2\N=C(SC)SC2=O)cc1OC | n | n | n | n | n | x | x | x
CCN(CC)CCCNC(=S)N(CCO)Cc1cc2cc3c(cc2[nH]c1=O)OCCO3 | n | n | n | n | n | n | n | n
COc1cc(/C=C2/SC(=S)N(Cc3ccccc3)C2=O)ccc1O | n | 11 | 6.4 | n | n | 12% | n | 34%
COc1cccc(OC)c1OCCCOc1c(OC)cccc1OC | n | n | n | n | n | x | x | x
CCOc1ccc2nc(Cl)c(/C=C/C(=O)c3ccco3)cc2c1 | n | n | 9.5 | n | n | n | 40% | n
CC(C)c1nnc(NC(=O)c2sc3ccccc3c2Cl)s1 | n | n | 4.8 | n | n | n | n | n
CCc1nnc(NS(=O)(=O)c2ccc(N=Cc3c(C)[nH]n(-c4ccc(Cl)cc4)c3=O)cc2)s1 | n | n | n | n | n | x | n | n
N=C1S/C(=C\c2ccc(-c3ccccc3C(=O)O)o2)C(=O)N1c1ccc2c(c1)OCO2 | n | x | n | x | x | x | x | x
CCN(CC(=O)NCc1cccs1)C(=O)/C=C/c1ccc(OC)cc1OC | n | n | n | n | n | x | x | x

Assay outcomes: PubChem, Johns Hopkins Ion Channel Center
